Assay results: ChEMBL document CHEMBL1641369, “The synthesis and biological evaluation of 2-(3-methyl or 3-phenylisoxazol-5-yl)-3-aryl-8-thiabicyclo[3.2.1]octanes” (Bioorg Med Chem Lett, 2011)

Assays:
[1] = molecular target: Sodium-dependent serotonin transporter (Homo sapiens, UniProt P31645); assay: Displacement of [3H]citalopram from human SERT expressed in HEK293 cell membrane; format: cell membranes
In short: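 Human SERT was labelled with [3H]citalopram at a fixed concentration and competed against a range of test-drug concentrations. Nonspecific binding was measured with fluoxetine at 10 μM. IC50 reported as mean ± SEM of at least three independent experiments, each run in triplicate. Some entries are screening data from replicate triplicate experiments.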

[2] = molecular target: Sodium-dependent dopamine transporter (Homo sapiens, UniProt Q01959); assay: Displacement of [3H]WIN35428 from human DAT transfected cell membrane
Sodium-dependent dopamine transporter, sequence (Q01959 whole entry): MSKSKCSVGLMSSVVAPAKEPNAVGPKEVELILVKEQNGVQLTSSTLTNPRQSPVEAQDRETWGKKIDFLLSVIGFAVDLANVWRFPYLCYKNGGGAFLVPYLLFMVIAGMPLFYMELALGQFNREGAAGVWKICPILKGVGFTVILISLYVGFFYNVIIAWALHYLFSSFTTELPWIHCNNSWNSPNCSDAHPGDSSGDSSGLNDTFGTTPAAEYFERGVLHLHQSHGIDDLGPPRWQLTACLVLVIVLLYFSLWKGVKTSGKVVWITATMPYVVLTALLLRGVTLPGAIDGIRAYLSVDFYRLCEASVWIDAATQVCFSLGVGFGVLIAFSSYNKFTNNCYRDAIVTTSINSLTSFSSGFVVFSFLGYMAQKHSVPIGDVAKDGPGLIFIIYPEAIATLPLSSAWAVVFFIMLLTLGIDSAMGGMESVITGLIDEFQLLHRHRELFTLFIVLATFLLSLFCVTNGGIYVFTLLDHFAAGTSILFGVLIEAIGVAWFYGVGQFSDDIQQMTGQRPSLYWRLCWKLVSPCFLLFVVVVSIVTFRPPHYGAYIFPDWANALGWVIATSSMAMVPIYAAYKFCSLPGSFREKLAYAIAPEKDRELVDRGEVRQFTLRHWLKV

Sodium-dependent serotonin transporter, sequence (P31645 whole entry): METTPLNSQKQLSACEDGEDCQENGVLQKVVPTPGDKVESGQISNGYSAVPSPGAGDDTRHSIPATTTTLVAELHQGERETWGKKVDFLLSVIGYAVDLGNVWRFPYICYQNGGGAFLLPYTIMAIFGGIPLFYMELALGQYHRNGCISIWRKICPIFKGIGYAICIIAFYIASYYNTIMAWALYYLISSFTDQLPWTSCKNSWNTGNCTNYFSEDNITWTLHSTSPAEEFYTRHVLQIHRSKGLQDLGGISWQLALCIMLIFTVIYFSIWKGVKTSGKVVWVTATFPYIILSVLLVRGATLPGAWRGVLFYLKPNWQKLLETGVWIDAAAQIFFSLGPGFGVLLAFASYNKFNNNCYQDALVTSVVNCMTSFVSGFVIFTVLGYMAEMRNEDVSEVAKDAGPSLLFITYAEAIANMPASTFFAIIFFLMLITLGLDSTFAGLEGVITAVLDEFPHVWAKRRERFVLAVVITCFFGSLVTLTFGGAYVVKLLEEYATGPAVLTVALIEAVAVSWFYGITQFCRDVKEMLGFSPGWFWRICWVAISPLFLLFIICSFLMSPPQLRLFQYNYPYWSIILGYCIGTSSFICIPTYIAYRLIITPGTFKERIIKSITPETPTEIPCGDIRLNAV

Row | SMILES | IC50 [1] | IC50 [2]
1 | Clc1ccc(C2=C(c3cc(-c4ccccc4)no3)C3CCC(C2)S3)cc1 (stereo unspecified) | > 10000 nM | 66.5 nM
2 | Cc1cc(C2=C(c3ccc(F)cc3)CC3CCC2S3)on1 (stereo unspecified) | > 10000 nM | > 1000 nM
3 | Clc1ccc([C@@H]2CC3CCC(S3)C2c2cc(-c3ccccc3)no2)cc1 (stereo partly specified) | > 10000 nM | 130 nM
4 | c1ccc(C2=C(c3cc(-c4ccccc4)no3)C3CCC(C2)S3)cc1 (stereo unspecified) | > 10000 nM | > 5000 nM
5 | Brc1ccc([C@@H]2CC3CCC(S3)C2c2cc(-c3ccccc3)no2)cc1 (stereo partly specified) | > 10000 nM | 238 nM
6 | Fc1ccc([C@H]2CC3CCC(S3)C2c2cc(-c3ccccc3)no2)cc1 (stereo partly specified) | > 10000 nM | 49 nM
7 | c1ccc(-c2cc(C3C4CCC(C[C@H]3c3ccccc3)S4)on2)cc1 (stereo partly specified) | > 10000 nM | > 1000 nM
8 | Cc1cc([C@@H]2C3CCC(C[C@H]2c2ccccc2)S3)on1 (stereo partly specified) | > 10000 nM | 65 nM
9 | Cc1cc([C@@H]2C3CCC(C[C@@H]2c2ccc(Cl)c(Cl)c2)S3)on1 (stereo partly specified) | 766 nM | 43.5 nM
10 | Cc1cc([C@@H]2C3CCC(C[C@@H]2c2ccc(F)cc2)S3)on1 (stereo partly specified) | > 1000 nM | 7 nM
11 | Cc1cc([C@@H]2C3CCC(C[C@H]2c2ccc(Br)cc2)S3)on1 (stereo partly specified) | > 4000 nM | 46.6 nM
12 | Cc1cc(C2=C(c3ccccc3)CC3CCC2S3)on1 (stereo unspecified) | > 10000 nM | > 2000 nM
13 | c1ccc(-c2cc(C3C4CCC(C[C@@H]3c3ccccc3)S4)on2)cc1 (stereo partly specified) | > 10000 nM | 157 nM
14 | Clc1ccc(C2=C(c3cc(-c4ccccc4)no3)C3CCC(C2)S3)cc1Cl (stereo unspecified) | > 10000 nM | 332 nM
15 | Fc1ccc([C@@H]2CC3CCC(S3)C2c2cc(-c3ccccc3)no2)cc1 (stereo partly specified) | > 10000 nM | 456 nM
16 | Clc1ccc([C@H]2CC3CCC(S3)C2c2cc(-c3ccccc3)no2)cc1Cl (stereo partly specified) | > 10000 nM | 269 nM
17 | Cc1cc([C@@H]2C3CCC(C[C@@H]2c2ccc(Br)cc2)S3)on1 (stereo partly specified) | 755 nM | 14 nM
18 | Fc1ccc(C2=C(c3cc(-c4ccccc4)no3)C3CCC(C2)S3)cc1 (stereo unspecified) | > 10000 nM | > 2000 nM
19 | Cc1cc([C@@H]2C3CCC(C[C@H]2c2ccc(Cl)c(Cl)c2)S3)on1 (stereo partly specified) | > 2000 nM | 101 nM
20 | Cc1cc([C@@H]2C3CCC(C[C@H]2c2ccc(Cl)cc2)S3)on1 (stereo partly specified) | > 7000 nM | 32.7 nM
21 | Cc1cc([C@@H]2C3CCC(C[C@@H]2c2ccc(Cl)cc2)S3)on1 (stereo partly specified) | > 1000 nM | 7.2 nM
22 | Cc1cc(C2=C(c3ccc(Br)cc3)CC3CCC2S3)on1 (stereo unspecified) | > 10000 nM | 139 nM
23 | Cc1cc(C2=C(c3ccc(Cl)cc3)CC3CCC2S3)on1 (stereo unspecified) | > 10000 nM | 155 nM
24 | Cc1cc(C2=C(c3ccc(Cl)c(Cl)c3)CC3CCC2S3)on1 (stereo unspecified) | > 10000 nM | 69.2 nM
25 | Cc1cc([C@@H]2C3CCC(C[C@H]2c2ccc(F)cc2)S3)on1 (stereo partly specified) | > 10000 nM | 22 nM
26 | Cc1cc([C@@H]2C3CCC(C[C@@H]2c2ccccc2)S3)on1 (stereo partly specified) | > 10000 nM | 12 nM
27 | Clc1ccc([C@@H]2CC3CCC(S3)C2c2cc(-c3ccccc3)no2)cc1Cl (stereo partly specified) | > 10000 nM | 497 nM
28 | Brc1ccc(C2=C(c3cc(-c4ccccc4)no3)C3CCC(C2)S3)cc1 (stereo unspecified) | > 10000 nM | 126 nM
